According to ChEMBL document CHEMBL1157197, “Design, synthesis and trypanocidal activity of lead compounds based on inhibitors of parasite glycolysis” (Bioorg Med Chem, 2008):

What was measured:
[1] = target: T1, Pyruvate kinase (Leishmania mexicana) (UniProt Q27686); test: Inhibition of Leishmania mexicana pyruvate kinase assessed as enzyme residual activity at 5 mM
T1 sequence (whole entry): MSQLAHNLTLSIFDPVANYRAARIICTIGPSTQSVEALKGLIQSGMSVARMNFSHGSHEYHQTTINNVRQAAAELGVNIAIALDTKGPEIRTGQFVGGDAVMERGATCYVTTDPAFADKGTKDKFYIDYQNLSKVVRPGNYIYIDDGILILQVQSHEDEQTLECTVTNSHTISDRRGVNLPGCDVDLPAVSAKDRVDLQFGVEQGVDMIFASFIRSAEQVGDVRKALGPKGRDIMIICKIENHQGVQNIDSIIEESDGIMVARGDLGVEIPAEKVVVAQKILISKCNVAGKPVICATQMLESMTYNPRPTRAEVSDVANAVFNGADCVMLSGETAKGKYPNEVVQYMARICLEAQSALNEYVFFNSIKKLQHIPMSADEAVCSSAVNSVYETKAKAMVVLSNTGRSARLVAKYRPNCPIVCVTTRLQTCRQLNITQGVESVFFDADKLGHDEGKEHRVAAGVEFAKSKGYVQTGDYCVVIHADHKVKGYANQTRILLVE

[2] = target: T2, ATP-dependent 6-phosphofructokinase (Trypanosoma brucei) (UniProt O15648); test: Inhibition of Trypanosoma brucei phosphofructokinase assessed as enzyme residual activity at 5 mM
T2 sequence (whole entry): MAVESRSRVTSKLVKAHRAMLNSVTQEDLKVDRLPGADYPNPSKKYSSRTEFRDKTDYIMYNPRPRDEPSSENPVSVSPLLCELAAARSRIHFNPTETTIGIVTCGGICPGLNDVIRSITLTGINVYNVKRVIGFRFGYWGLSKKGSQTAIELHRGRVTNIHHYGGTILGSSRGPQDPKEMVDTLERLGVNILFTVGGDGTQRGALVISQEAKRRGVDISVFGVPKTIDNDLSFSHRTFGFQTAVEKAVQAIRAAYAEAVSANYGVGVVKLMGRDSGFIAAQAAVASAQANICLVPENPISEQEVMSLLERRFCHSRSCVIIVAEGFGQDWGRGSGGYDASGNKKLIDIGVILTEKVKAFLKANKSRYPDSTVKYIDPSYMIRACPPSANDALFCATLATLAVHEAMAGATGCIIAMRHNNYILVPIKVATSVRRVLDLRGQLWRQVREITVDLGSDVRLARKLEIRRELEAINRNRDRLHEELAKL

Pyruvate kinase = target: T3, Pyruvate kinase (Leishmania mexicana, UniProt Q27686); test: Inhibition of Leishmania mexicana pyruvate kinase
T3 sequence (Q27686 whole entry): T1 sequence (whole entry)

[3] = target: T2, ATP-dependent 6-phosphofructokinase (Trypanosoma brucei); test: Inhibition of Trypanosoma brucei phosphofructokinase assessed as enzyme residual activity at 1 mM
[4] = target: T4, ATP-dependent 6-phosphofructokinase (Trypanosoma brucei, UniProt O15648); test: Inhibition of Trypanosoma brucei phosphofructokinase
T4 sequence (O15648 whole entry): T2 sequence (whole entry)

Trypanosoma brucei = test: Antiparasitic activity against Trypanosoma brucei strain 427; type: functional; details: read-out: ED50 (the source's name)
Procedure, shortened: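 Cultured bloodstream-form Trypanosoma brucei brucei strain 427 exposed to compounds in vitro; ED50 reported.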

| SMILES | Activity [1] [%] | Activity [2] [%] | other results |
| --- | --- | --- | --- |
| COC[C@H](C)NC[C@H]1O[C@H](CO)[C@@H](O)[C@@H]1O | 82 | 35 | – |
| OC[C@H]1O[C@H](CN[C@@H]2C[C@@H]3CC[C@@H]2C3)[C@@H](O)[C@@H]1O | 47 | – | – |
| CCC(CO)NC[C@H]1O[C@H](CO)[C@@H](O)[C@@H]1O (stereo partly drawn) | 90 | 36 | – |
| Cc1ccc(C)c(CNC[C@H]2O[C@H](CO)[C@@H](O)[C@@H]2O)c1 | – | 69 | – |
| OC[C@H]1O[C@H](CN[C@H]2C[C@@H]3CC[C@@H]2C3)[C@@H](O)[C@@H]1O | 19 | 40 | IC50 (Pyruvate kinase): 1500 µM |
| O=C(NCc1ccc(Cl)c(Cl)c1)[C@H]1O[C@H](CNC2CCCCCC2)[C@@H](O)[C@@H]1O | – | – | Activity [3]: 0.4%; IC50 [4]: 49 µM |
| Cc1ccc(CNC[C@H]2O[C@H](CO)[C@@H](O)[C@@H]2O)cc1 | 90 | 73 | – |
| CC[C@@H](C)NC[C@H]1O[C@H](CO)[C@@H](O)[C@@H]1O | 28 | – | – |
| CC(CCCC(C)(C)O)NC[C@H]1O[C@H](CO)[C@@H](O)[C@@H]1O (stereo partly drawn) | 125 | 58 | – |
| O=C(Nc1ccc([N+](=O)[O-])cc1)[C@H]1O[C@H](CNC2CCCCCC2)[C@@H](O)[C@@H]1O | 12.5 | – | – |
| O=C(Nc1ccccc1)[C@H]1O[C@H](CNC2CCCCCC2)[C@@H](O)[C@@H]1O | 24.8 | – | – |
| OC[C@H]1O[C@H](CNC2CCCC2)[C@@H](O)[C@@H]1O | 52 | 87 | IC50 (Pyruvate kinase): 4100 µM |
| O=C(Nc1cccc([N+](=O)[O-])c1)[C@H]1O[C@H](CNC2CCCCCC2)[C@@H](O)[C@@H]1O | 7.6 | – | IC50 (Pyruvate kinase): 53 µM |
| Cc1ccc(CNC[C@H]2O[C@H](CO)[C@@H](O)[C@@H]2O)cc1C | 85 | 59 | – |
| C=CCNC(=O)[C@H]1O[C@H](CNC2CCCCCC2)[C@@H](O)[C@@H]1O | 19.1 | – | – |
| O=C(NC1CCCCCC1)[C@H]1O[C@H](CNC2CCCCCC2)[C@@H](O)[C@@H]1O | 1.9 | – | IC50 (Pyruvate kinase): 26 µM |
| O=C(Nc1cccc([N+](=O)[O-])c1)[C@H]1O[C@H](CNCc2ccc(Cl)c(Cl)c2)[C@@H](O)[C@@H]1O | – | – | Activity [3]: 1.7% |
| O=C(Nc1ccc([N+](=O)[O-])cc1)[C@H]1O[C@H](CNCc2ccc(Cl)c(Cl)c2)[C@@H](O)[C@@H]1O | – | – | Activity [3]: 0.8% |
| OC[C@H]1O[C@H](CNCc2cccc(F)c2)[C@@H](O)[C@@H]1O | 100 | 57 | – |
| CC(C)CCCC(C)NC[C@H]1O[C@H](CO)[C@@H](O)[C@@H]1O (stereo partly drawn) | 80 | 87 | – |
| CCCC(C)NC[C@H]1O[C@H](CO)[C@@H](O)[C@@H]1O (stereo partly drawn) | 26 | 70 | IC50 (Pyruvate kinase): 2500 µM |

| SMILES | Activity [1] [%] | Activity [2] [%] | other results |
| --- | --- | --- | --- |
| OC[C@H]1O[C@H](CNC2CCCCCCC2)[C@@H](O)[C@@H]1O | 57 | 64 | – |
| O=C(NCc1ccccc1)[C@H]1O[C@H](CNCc2ccc(Cl)c(Cl)c2)[C@@H](O)[C@@H]1O | – | – | Activity [3]: 4% |
| Cc1cccc(CNC[C@H]2O[C@H](CO)[C@@H](O)[C@@H]2O)c1 | 89 | 61 | – |
| CC(C)C[C@@H](CO)NC[C@H]1O[C@H](CO)[C@@H](O)[C@@H]1O | 73 | 64 | – |
| O=C(Nc1ccccc1)[C@H]1O[C@H](CNCc2ccc(Cl)c(Cl)c2)[C@@H](O)[C@@H]1O | – | – | Activity [3]: 5.5% |
| CC(C)[C@H](C)NC[C@H]1O[C@H](CO)[C@@H](O)[C@@H]1O | 26 | 49 | IC50 (Pyruvate kinase): 2300 µM |
| CCCCCCNC[C@H]1O[C@H](CO)[C@@H](O)[C@@H]1O | 40 | – | EC50 (Trypanosoma brucei): 400 µM |
| Cc1ccc(CNC[C@H]2O[C@H](CO)[C@@H](O)[C@@H]2O)c(C)c1 | 103 | 87 | – |
| CC(C)C[C@H](CO)NC[C@H]1O[C@H](CO)[C@@H](O)[C@@H]1O | 86 | 52 | – |
| O=C(NCc1ccccc1)[C@H]1O[C@H](CNC2CCCCCC2)[C@@H](O)[C@@H]1O | 11.5 | – | – |
| OC[C@H]1O[C@H](CNCc2ccc(Cl)cc2Cl)[C@@H](O)[C@@H]1O | – | 58 | – |
| OC[C@H]1O[C@H](CNC2CCCCCC2)[C@@H](O)[C@@H]1O | 19 | 63 | IC50 (Pyruvate kinase): 71 µM; EC50 (Trypanosoma brucei): 1880 µM |
| OC[C@H]1O[C@H](CNCc2cccc(Cl)c2)[C@@H](O)[C@@H]1O | 88 | 85 | – |
| CC(NC[C@H]1O[C@H](CO)[C@@H](O)[C@@H]1O)C(O)c1ccccc1 (stereo partly drawn) | 80 | 64 | – |
| OC[C@H]1O[C@H](CNC2CCC2)[C@@H](O)[C@@H]1O | 43 | 54 | IC50 (Pyruvate kinase): 4300 µM |
| CC(C)CCC(C)NC[C@H]1O[C@H](CO)[C@@H](O)[C@@H]1O (stereo partly drawn) | 115 | 44 | – |
| OC[C@H]1O[C@H](CNC2CCCc3ccccc32)[C@@H](O)[C@@H]1O (stereo partly drawn) | 36 | 62 | IC50 (Pyruvate kinase): 1200 µM; EC50 (Trypanosoma brucei): 830 µM |
| OC[C@H]1O[C@H](CNCc2cccc(C(F)(F)F)c2)[C@@H](O)[C@@H]1O | 105 | 46 | – |
| OC[C@H]1O[C@H](CNC2CCCCC2)[C@@H](O)[C@@H]1O | 83 | 69 | – |
| CC(C)[C@@H](C)NC[C@H]1O[C@H](CO)[C@@H](O)[C@@H]1O | 86 | 51 | – |

Further lines, with some results ahead:

| Activity [1] [%] | Activity [2] [%] | SMILES | other results |
| --- | --- | --- | --- |
| 58 | – | C[C@H](NC[C@H]1O[C@H](CO)[C@@H](O)[C@@H]1O)c1ccc(Cl)cc1 | – |
| 25 | – | COc1ccc([C@@H](C)NC[C@H]2O[C@H](CO)[C@@H](O)[C@@H]2O)cc1 | IC50 (Pyruvate kinase): 900 µM |
| 42 | 63 | OC[C@H]1O[C@H](CNCc2ccccc2F)[C@@H](O)[C@@H]1O | – |
| 72 | 83 | OC[C@H](Cc1ccccc1)NC[C@H]1O[C@H](CO)[C@@H](O)[C@@H]1O | – |
| 59 | 47 | OCC(Cc1ccccc1)NC[C@H]1O[C@H](CO)[C@@H](O)[C@@H]1O (stereo partly drawn) | – |
| – | 75 | OC[C@H]1O[C@H](CNCc2ccc(-c3ccccc3)cc2)[C@@H](O)[C@@H]1O | – |
| 53 | – | C[C@@H](NC[C@H]1O[C@H](CO)[C@@H](O)[C@@H]1O)c1ccc(F)cc1 | – |
| 89 | 30 | OC[C@H]1O[C@H](CNC(c2ccccc2)c2ccccc2)[C@@H](O)[C@@H]1O | – |
| 34 | 33 | C[C@@H](NC[C@H]1O[C@H](CO)[C@@H](O)[C@@H]1O)c1ccc2ccccc2c1 | IC50 (Pyruvate kinase): 1500 µM |
| 49 | 33 | OC[C@H]1O[C@H](CNC2Cc3ccccc3C2)[C@@H](O)[C@@H]1O | – |
| 100 | 68 | Cc1ccccc1CNC[C@H]1O[C@H](CO)[C@@H](O)[C@@H]1O | – |
| 81 | 65 | OC[C@H]1O[C@H](CNCc2ccc(Cl)cc2)[C@@H](O)[C@@H]1O | – |
| 107 | 59 | OC[C@H]1O[C@H](CNCc2ccc(F)cc2)[C@@H](O)[C@@H]1O | – |
| 30 | – | C[C@H](NC[C@H]1O[C@H](CO)[C@@H](O)[C@@H]1O)c1ccc2ccccc2c1 | IC50 (Pyruvate kinase): 1500 µM |
| 85 | 47 | OCCC(NC[C@H]1O[C@H](CO)[C@@H](O)[C@@H]1O)c1ccccc1 (stereo partly drawn) | – |
| 36 | – | C[C@H](NC[C@H]1O[C@H](CO)[C@@H](O)[C@@H]1O)c1ccc(F)cc1 | – |
| 71 | 65 | OC[C@H]1O[C@H](CNCc2ccccc2Cl)[C@@H](O)[C@@H]1O | – |
| 97 | 77 | OC[C@@H](Cc1ccccc1)NC[C@H]1O[C@H](CO)[C@@H](O)[C@@H]1O | – |
| 60 | 57 | OC[C@H]1O[C@H](CN[C@@H]2c3ccccc3C[C@@H]2O)[C@@H](O)[C@@H]1O | – |
| 22 | – | COc1ccc([C@H](C)NC[C@H]2O[C@H](CO)[C@@H](O)[C@@H]2O)cc1 | IC50 (Pyruvate kinase): 3500 µM |
| 84 | – | C[C@@H](NC[C@H]1O[C@H](CO)[C@@H](O)[C@@H]1O)c1ccc(Cl)cc1 | – |
| 86 | 41 | OC[C@H]1O[C@H](CNC2CCc3ccccc32)[C@@H](O)[C@@H]1O (stereo partly drawn) | – |
| 103 | 52 | OC[C@H]1O[C@H](CN[C@H]2c3ccccc3C[C@H]2O)[C@@H](O)[C@@H]1O | – |
| 95 | 73 | CC(CCc1ccccc1)NC[C@H]1O[C@H](CO)[C@@H](O)[C@@H]1O (stereo partly drawn) | – |
